Bioassay records from PubChem BioAssay.
In the library only some 1.6% were active in any assay of this set; here they are far more common.
STEP block – blocks human striatal-enriched tyrosine phosphatase | recombinant STEP, OMFP fluorogenic substrate, fluorescence | AID 588621 | actives 0.25% (n = 360,000) | P54829 | inhibition, % at 20 µM;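 active = inhibition at 20 µM, scaled per plate between control wells, above about 37%, limit read from the data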;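 note: 0% = DMSO with enzyme and substrate and 100% = substrate only without enzyme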
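Assay system: isolated STEP enzyme. Buffer or medium: pH 6.0 Bis-Tris with DTT and Tween 20. Also added: fluorogenic phosphatase substrate OMFP at 25 µM final. Dosing: 20 µM, 1% DMSO. Timing: 20 min reaction, room temperature, in the dark. Measured by: fluorescence intensity, excitation 480 nm, emission 540 nm. Evaluation: normalized % inhibition.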
Scp1 inh – Scp-1 (human) phosphatase inhibition. inhibition, % at 20 µM. actives 0.88% (n = 340,000). AID 493091. Q9GZU7. Recombinant Scp1, phosphopeptide, malachite green phosphate absorbance;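 active = inhibition above about 50% at 20 µM, limit read from the data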;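 note: plate controls were DMSO wells with enzyme for no effect and wells lacking enzyme for full effect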
Target sequence (Q9GZU7 76-261 limits assumed): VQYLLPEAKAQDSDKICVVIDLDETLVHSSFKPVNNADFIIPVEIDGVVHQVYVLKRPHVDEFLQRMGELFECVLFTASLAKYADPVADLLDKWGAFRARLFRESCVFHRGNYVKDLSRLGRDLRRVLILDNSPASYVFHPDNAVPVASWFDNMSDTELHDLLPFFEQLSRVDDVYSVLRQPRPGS
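Test system: SCP-1 phosphatase catalytic domain, residues 76-261; measured by: colorimetric phosphate reagent with accelerator and stabiliser, absorbance at 630 nm; timing: enzyme reaction 45 min at room temperature, colour 5 min, stabilisation 30 min; also added: Phosphorylated 17-residue peptide substrate; compound dosing: one concentration, 20 µM, with 1.0% DMSO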
DNMT1 block – DNMT1 (human) enzyme inhibition; actives 0.83% (n = 360,000); inhibition (reported as % activation of signal), % at 10 µM; P26358; AID 588458; DNMT1 molecular beacon, Hinp1I cleavage, fluorescence; in the data active = inhibition above about 50%
F508del corr – correctors of CFTR F508del function in bronchial epithelial cells | CFBE cells, YFP halide quenching; stimulated with forskolin plus potentiator P3; % fluorescence drop versus neutral controls | activity (quench increase), % at 7.58 µM | actives 0.36% (n = 350,000);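 active = mean added fluorescence quench of at least 8% versus neutral control, with both replicates also reaching 8%; inconclusive = only one of the mean or replicate conditions met; inactive = mean below 8% and not both replicates reaching 8%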;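 note: cells transiently co-express mutant CFTR-F508del with the halide-sensitive YFP; corrector assay measuring rescue of mutant channel to the surface after 24 h compound exposure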
LMPTP inh – LMPTP (human) inhibition | recombinant LMPTP-A, OMFP fluorogenic substrate, fluorescence intensity | actives 0.22% (n = 360,000) | AID 651560 | inhibition, % at 20 µM;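 active = compounds that cut the enzyme signal by at least half of the control window in the single-dose screen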;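 note: plate controls were DMSO wells with enzyme plus substrate for no effect and substrate without enzyme for full effect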
Target sequence (P24666 whole entry, looked up): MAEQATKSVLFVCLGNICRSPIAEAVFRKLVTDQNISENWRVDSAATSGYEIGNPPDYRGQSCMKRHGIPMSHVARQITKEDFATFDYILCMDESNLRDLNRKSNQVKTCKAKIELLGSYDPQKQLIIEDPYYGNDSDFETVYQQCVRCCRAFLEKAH
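Material: LMPTP-A; amount: 0.625 nM enzyme; doses: single 20 µM dose; times: reaction 50 min, room temperature, dark; technique: fluorescence intensity of OMFP turnover product; benchmarks: no-enzyme and uninhibited controls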
SUMO1 PPI mod – SUMO1-SIM interaction modulation. P63165. SUMO1 binding to a labelled peptide, TR-FRET, 1 h. inhibition, % at 20 µM. actives 0.33% (n = 360,000); in the data active = inhibition above about 37%
Target sequence (P63165 whole entry, looked up): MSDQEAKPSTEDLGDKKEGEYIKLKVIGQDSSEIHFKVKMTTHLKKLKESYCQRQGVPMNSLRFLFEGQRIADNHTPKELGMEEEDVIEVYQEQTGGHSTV
* marks the source's active call; other numbers are inactive results; ? = inconclusive; nt = no result shown; ! = not active in a repeat.

SMILES | STEP block | Scp1 inh | DNMT1 block | F508del corr | LMPTP inh | SUMO1 PPI mod
CC1Cc2ccccc2N1C(=S)NC(=O)C1(C)CC1(Cl)Cl (stereo unspecified) | 2.5 | 50.1* | -1.0 | 0.4 | -1.3 | 3.9
COc1ccc2c3c(n(C)c2c1)[C@H](CO)N(CC1CCOCC1)CC31CN(C(=O)Nc2ccccc2)C1 | nt | nt | nt | -0.9 | nt | nt
Oc1ccc2ccccc2c1C=NNc1ccccn1 | 1.0 | 4.7 | 18.8 | 9.7* | 1.1 | -5.9
O=C(Nc1cccc(F)c1)N1CCCCN2[C@@H](CO)[C@H](c3ccc(C#CC4CC4)cc3)[C@@H]2C1 | nt | nt | nt | 8.6* | nt | nt
O=C(NNC(=O)c1cc2cc(Br)ccc2oc1=O)c1ccc(O)cc1O | 48.9* | 60.1* | 3.5 | nt | 53.6* | -16.9
O=C1Nc2ccccc2/C1=C/c1cnc(-c2ccccc2)[nH]1 | -5.4 | -3.3 | 26.8 | 5.8 | 17.8 | 42.5*
C[C@@H]1CN([C@H](C)CO)C(=O)Cc2cc(NC(=O)C3CC3)ccc2O[C@@H]1CN(C)Cc1ccccc1 | nt | nt | nt | -1.1 | nt | nt
C[C@H]1CN([C@@H](C)CO)S(=O)(=O)c2ccc(/C=C/c3ccccc3)cc2O[C@@H]1CN(C)C(=O)NC1CCCCC1 | nt | nt | nt | 4.4 | nt | nt
COCCNc1nc(NCc2cccc(OC)c2OC)c2sccc2n1 | -2.4 | nt | -3.9 | -4.3 | 62.2* | 5.3
COc1ccc(/C=C2\CCn3c2nc2ccccc2c3=O)cc1OC | 0.2 | -3.5 | -4.6 | nt | -0.2 | -17.3
COc1ccc(NC(=O)N(C)C[C@@H]2Oc3c(cccc3N(C)C)C(=O)N([C@H](C)CO)C[C@@H]2C)cc1 | nt | nt | nt | 0.7 | nt | nt
COc1ccc(S(=O)(=O)Nc2ccc3c(c2)C(=O)N([C@H](C)CO)C[C@@H](C)[C@@H](CN(C)Cc2ccc(Cl)c(Cl)c2)O3)cc1 | nt | nt | nt | 13.1* | nt | nt
CC1=NOC(=O)/C1=C\c1ccc(-c2ccc(Br)cc2)o1 | 3.6 | 0.9 | 61.3* | -4.6 | 4.8 | 14.7
CCCN(C)C[C@@H]1OCCCC[C@@H](C)Oc2ccc(NS(=O)(=O)c3cccs3)cc2C(=O)N([C@@H](C)CO)C[C@@H]1C | nt | nt | nt | -1.2 | nt | nt
O=C(C(Cc1ccccc1)n1cccc1)N1CCCCC1 (stereo unspecified) | 3.1 | -1.2 | 2.3 | 10.2* | -0.8 | 2.4
C[C@@H]1CN([C@@H](C)CO)C(=O)c2cc(C#Cc3ccccc3)cnc2O[C@@H]1CN(C)CC1CCOCC1 | nt | nt | nt | 2.0 | nt | nt
CCCCNC(=O)COC(=O)c1c2c(nc3ccccc13)/C(=C/c1cccs1)CC2 | 5.3 | 5.5 | -23.5 | nt | 4.2 | -8.9
Cn1cc(C(=O)OCC2CCN(CCNS(C)(=O)=O)CC2)c2ccccc21 | 3.4 | -11.3 | -1.1 | 16.4* | -0.1 | 5.1
NC(=NCCCCCCN=C(N)/N=C(\N)Nc1ccc(Cl)cc1)/N=C(\N)Nc1ccc(Cl)cc1 | 5.9 | -17.2 | -60.0 | 11.5*! | -0.1 | -122.6
CCCC[C@@H]1CNC(=O)C(=O)N1CCCC | nt | nt | nt | 1.5 | 17.4 | 49.3*
Clc1ccccc1Nc1nc(-c2ccncc2)nc2ccccc12 | -0.4 | -4.0 | 2.8 | 0.6 | 0.8 | -4.1
Cc1ccc(C(=O)NCC(=O)Nc2ccc3c(c2)CCC3)cc1C | -4.4 | -3.5 | 8.8 | -0.4 | -0.9 | 0.5
COc1cccc(N2CCN(C(=O)c3ccc(CS(=O)c4ccc(C)cc4)o3)CC2)c1 (stereo unspecified) | -4.1 | 0.3 | 0.0 | 9.6* | -0.6 | 0.7
CC(C)c1cn(CC[C@@H]2CC[C@@H](NS(=O)(=O)c3ccccc3)[C@H](CO)O2)nn1 | nt | nt | nt | -0.9 | nt | nt
Cc1[nH]c2ccc(C(=O)N3CCN(c4ccccc4Cl)CC3)cc2c1C | 1.5 | -5.2 | -5.2 | 0.6 | 2.3 | 1.5
C=CCN=c1scc(-c2ccc3c(c2)NC(=O)CO3)n1/N=C(\C)c1ccccn1 | -0.6 | -10.9 | 0.1 | 8.7* | 8.3 | -2.5
CNC[C@@H]1Oc2ncc(-c3cccc(C(=O)N(C)C)c3)cc2C(=O)N([C@@H](C)CO)C[C@H]1C | nt | nt | nt | -3.9 | nt | nt
COc1ccc(/C(C)=N/NC(=O)c2nnn(-c3nonc3N)c2-c2ccccc2)cc1 | 28.6 | 14.4 | 23.6 | -0.1 | 52.0* | 1.7
C[C@@H]1CN([C@H](C)CO)C(=O)c2cc(NC(=O)CCCCCC(=O)Nc3ccccc3N)ccc2O[C@H]1CN(C)S(C)(=O)=O | nt | nt | nt | -2.8 | nt | nt
CCC(=O)N1[C@H](CN(CC)C(=O)c2ccc(F)cc2)[C@@H](c2ccccc2)[C@@H]1CO | nt | nt | nt | 4.4 | nt | nt
